In ChEMBL document CHEMBL1287653, “Structural modifications on the phenazine N,N'-dioxide-scaffold looking for new selective hypoxic cytotoxins” (Eur J Med Chem, 2010):

Columns and labels:
[1] = test system: Calf thymus DNA; test: Binding affinity to calf thymus DNA assessed as ratio of final absorbance area to absorbance of compound at 100 uM after 24 hrs by UV spectrophotometer analysis; type: nucleic-acid assay; conditions: Bos taurus
Summary of the method: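 Calf thymus DNA in 10 mM Tris-HCl, pH 7.4. Compound stock 10^-4 M (≤5% solvent), diluted with water to 2 × 10^-5 M, then mixed 1:1 with DNA solution. Rotated 24 h; UV spectra taken at 20 °C in a 1-cm cell. Areas of a 20 nm band at λmax at 0 and 24 h; reported as a24/a0.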

[2] = test system: Calf thymus DNA; test: Binding affinity to calf thymus DNA assessed as fluorescence quenching at 20 uM after 24 hrs by fluorescence spectroscopy analysis; type: nucleic-acid assay; design: unit not given here; conditions: Bos taurus
[3] = Cytotoxicity against chinese hamster V79 cells assessed as survival fraction under normoxic condition at 20 uM after 7 days by crystal violet staining relative to control; type: cell-based, Cricetulus griseus; conditions: read-out: Activity
Summary of the method: (§1)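 Exponential-phase V79 cells trypsinized into gassed suspension culture (2 × 10^4 cells/mL, EMEM, 10% FBS, 10 mM HEPES). Compound added 30 min after gassing began, in duplicate flasks, with a DMSO control; exposure 2 h. Cells then plated for colony formation at 37 °C, 5% CO2, for 7 days and stained with crystal violet. Colonies >64 cells counted; survival = PEtreated/PEcontrol × 100; means of two experiments.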

[4] = test system: V79; test: Cytotoxicity against chinese hamster V79 cells assessed as survival fraction under hypoxic condition at 20 uM after 7 days by crystal violet staining relative to control; type: functional, Cricetulus griseus
Summary of the method: (§2)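 V79 Chinese hamster lung fibroblasts grown in EMEM with 10% FBS, then set up as suspension cultures (2 × 10^4 cells/mL, EMEM, 10% FBS, 10 mM HEPES) under simulated hypoxic gassing. Compound in DMSO added 30 min after gassing began, duplicate flasks per dose, 2 h exposure. Cells then plated and grown 7 days at 37 °C, stained with crystal violet, and colonies >64 cells counted. Survival = PEtreated/PEcontrol × 100.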

[5] = test system: V79; test: Cytotoxicity against chinese hamster V79 cells assessed as concentration required to kill 99% cells under hypoxic condition after 7 days by crystal violet staining relative to control; type: functional, Cricetulus griseus; summary of the method: as §2
[6] = test system: V79; test: Hypoxic cytotoxicity ratio, concentration required to kill 99% chinese hamster V79 cells under normoxic condition to hypoxic condition; type: functional, Cricetulus griseus
Summary of the method: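 Clonogenic V79 suspension-culture assay run under both air and hypoxic gassing. Cells exposed 2 h in duplicate flasks per dose, then colonies counted after 7 days with crystal violet. Dose–response curves give the dose producing 1% of control survival in each condition. Ratio = air dose divided by hypoxic dose.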

[7] = Cytotoxicity against chinese hamster V79 cells assessed as survival fraction under normoxic condition at 10 uM after 7 days by crystal violet staining relative to control; type: cell-based, Cricetulus griseus; conditions: read-out: Activity; summary of the method: as §1
[8] = test system: V79; test: Cytotoxicity against chinese hamster V79 cells assessed as survival fraction under hypoxic condition at 10 uM after 7 days by crystal violet staining relative to control; type: functional, Cricetulus griseus; summary of the method: as §2

Row | SMILES | Ratio [1] | Kq [2] | viability at 168 h, 20 µM [3] | Activity [4] | Activity [5] | Ratio [6] | viability at 168 h, 10 µM [7] | Activity [8]
1 | Nc1ccc2c(c1)nc1cc(Br)ccc1[n+]2[O-] | 0.92 | 4.2 | 0% | 0% |  |  |  | 
2 | Cc1ccc2c(c1)nc1cc(N)ccc1[n+]2[O-] | 0.92 | 5.3 | 100% | 100% |  |  |  | 
3 | Nc1ccc2c(c1)[n+]([O-])c1cc(F)ccc1[n+]2[O-] | 0.88 | 7.8 | 0% | 0% | 2.5 µM | 6.8 | 30% | 0%
4 | CN1CCN(c2ccc3[nH]c(-c4ccc5[nH]c(-c6ccc(O)cc6)nc5c4)nc3c2)CC1 | 0.57 |  |  |  |  |  |  | 
5 | COc1cc(NS(C)(=O)=O)ccc1Nc1c2ccccc2nc2ccccc12 | 0.3 |  |  |  |  |  |  | 
6 | Cc1cc2c(cc1F)[n+]([O-])c1ccc(N)cc1[n+]2[O-] | 0.85 |  | 88% | 15% |  |  |  | 
7 | Cc1ccc2nc3ccc(N)cc3nc2c1 | 0.85 | 6.1 | 98% | 100% |  |  |  | 
8 | O=C1c2c(O)ccc(O)c2C(=O)c2c(NCCNCCO)ccc(NCCNCCO)c21 | 0 |  |  |  |  |  |  | 
9 | O=C(CCl)Oc1ccc2c(c1)[n+]([O-])c1cc(Br)ccc1[n+]2[O-] |  |  | 84% | 62% |  |  |  | 
10 | Cc1cc2c(cc1F)[n+]([O-])c1ccc(O)cc1[n+]2[O-] | 0.83 |  | 100% | 95% |  |  |  | 
11 | [O-][n+]1c2ccc(Br)cc2[n+]([O-])c2cc(OCc3ccccc3)ccc21 | 0.88 |  | 86% | 90% |  |  |  | 
12 | Cc1ccc2c(c1)[n+]([O-])c1cc(O)c3ncccc3c1[n+]2[O-] |  |  | 49% | 46% |  |  |  | 
13 | [O-][n+]1c2ccc(O)cc2[n+]([O-])c2cc(Cl)c(Cl)cc21 | 0.96 |  | 1% | 0% |  |  | 0% | 8%
14 | Nc1ccc2c(c1)[n+]([O-])c1cc(Cl)c(Cl)cc1[n+]2[O-] | 0.98 |  | 2% | 0% | 10 µM | 0.9 | 3% | 18%
15 | CC[n+]1c(-c2ccccc2)c2cc(N)ccc2c2ccc(N)cc21 | 0.5 |  |  |  |  |  |  | 
16 | Nc1ccc2nc3ccc(Br)cc3nc2c1 | 0.9 | 7.3 | 0% | 0% |  |  |  | 
